Consider 41 compounds from ChEMBL document CHEMBL1123555, “1,2-Bis(sulfonyl)hydrazines. 3. Effects of structural modification on antineoplastic activity” (1987).

The species entered for experiment [1] is Mus musculus. Put plainly: Antitumor activity against L1210 leukemia cells in mice calculated as average change in body weight from onset to termination of therapy. The format is functional. A digest of the protocol:
(§1)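 Tumor-bearing mice in groups of five, dosed i.p. daily for 6 days from 24 h post-implantation with suspensions in Tween 80/isotonic saline at 10-150 mg/kg per day; vehicle controls run alongside. Mice weighed during the experiment. Average percent body-weight change from onset to termination of therapy was taken as the toxicity index, reported at the optimal-survival dose.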

A short description of experiment [2]: Antitumor activity against mouse B16 melanoma cells, calculated as average change in body weight from onset to termination of therapy. The format is functional. The method in brief:
as §1

Experiment [3] deals with L1210. The experiment is described as follows: Antitumor activity against L1210 leukemia cells in mice, activity is expressed as optimal effective dose. The format is functional, Mus musculus. The method in brief:
(§2)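 Transplanted tumor in mice, given i.p. once daily for 6 consecutive days starting 24 h after implantation. Doses span 10-150 mg/kg per day as fine suspensions homogenized in a few drops of 20% aqueous Tween 80 and made up with isotonic saline. Groups of five; vehicle-injected tumor-bearing controls. %T/C = mean survival time treated/control × 100. Value is the daily dose giving maximum %T/C.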

The species entered for experiment [4] is Mus musculus. Put plainly: Antitumor activity against B16 melanoma cells in mice. Activity is expressed as optimal effective dose. It counts as functional. The method in brief: as §2
The species entered for experiment [5] is Mus musculus. Put plainly: Antitumor activity against L1210 leukemia cells in mice (activity expressed as average survival time of treated/control animals x 100). It counts as functional. A digest of the protocol:
(§3)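 Compound given ip as a fine suspension (homogenized in drops of 20% aqueous Tween 80, made to volume with isotonic saline) at 10-150 mg/kg per day, once daily for 6 consecutive days starting 24 h after implantation. Vehicle-injected tumor-bearing controls were included. Read-out was survival time; body-weight change over therapy was the toxicity indicator.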

A short description of experiment [6]: Antitumor activity against B16 melanoma cells in mice, activity is expressed as average survival time of treated/control animals x 100. The format is functional, Mus musculus. The method in brief: as §3

A word on the T/C: it is the result in the treated group divided by that in the control group, in per cent.

On to `Cc1ccc(S(=O)(=O)N(C)NS(C)(=O)=O)cc1`, for which the results for the Weight change in experiment [1] and in experiment [2] were -7.9% and -1.9%, respectively. Also, the Dose in experiment [3] amounted to 30 mg/kg; in experiment [4] it was 10 mg/kg.
For `CCS(=O)(=O)NN(C)S(=O)(=O)c1ccc(OC)cc1`, the Weight change in experiment [1] is reported as -8.7%. The same compound returned a T/C in experiment [5] of 149%. The compound also showed a Dose in experiment [3] of 50 mg/kg.
On to `Cc1ccc(S(=O)(=O)NN(C)S(=O)(=O)Cc2ccccc2)cc1`, for which the results for the Weight change in experiment [1] and in experiment [2] were 0.3% and 1%, respectively. Besides, the T/C in experiment [5] is 126%. For the same compound, the Dose in experiment [3] amounted to 100 mg/kg; in experiment [4] it was 50 mg/kg.
Take `Cc1ccc(S(=O)(=O)N(C)NS(=O)(=O)c2ccccc2)cc1`: the Weight change is 2% in experiment [1] and 8.5% in experiment [2]. In addition, the results for the Dose in experiment [3] and in experiment [4] were 50 mg/kg and 150 mg/kg, respectively.
In the case of `CN(NS(C)(=O)=O)S(=O)(=O)c1ccc2ccccc2c1`, in experiment [2], the Weight change was 1.4%. This compound also yielded a Dose in experiment [4] of 20 mg/kg. Moreover, the T/C in experiment [6] was 193%.
For `COc1ccc(S(=O)(=O)N(C)NS(=O)(=O)c2ccc(C)cc2)cc1`, the Weight change in experiment [1] was 9.8%; in experiment [2] it was -14%. Also, the Dose was determined as 150 mg/kg in experiment [3] and 100 mg/kg in experiment [4].
As to `Cc1ccc(S(=O)(=O)NN(C)S(=O)(=O)c2ccc(I)cc2)cc1`, the Weight change in experiment [2] is 1.4%. The Dose in experiment [4] stood at 50 mg/kg.
With `CN(NS(=O)(=O)/C=C/c1ccccc1)S(=O)(=O)c1ccc(Cl)cc1`, the Weight change in experiment [2] was 1.1%. Moreover, in experiment [4], the Dose turned out to be 50 mg/kg.
On to `CN(NS(=O)(=O)c1ccccc1)S(=O)(=O)c1ccc2ccccc2c1`, for which the Weight change in experiment [1] was 1.8%; in experiment [2] it was 5.1%. Also, the Dose in experiment [3] stood at 100 mg/kg; in experiment [4], 50 mg/kg.
With `Cc1ccc(S(=O)(=O)N(C)NS(=O)(=O)c2ccc3ccccc3c2)cc1`, in experiment [1], the Weight change is listed as 9.3%. This compound came in with a Dose in experiment [3] of 75 mg/kg.
`COc1ccc(S(=O)(=O)NN(C)S(=O)(=O)c2ccc(OC)cc2)cc1`: the Weight change in experiment [2] is on record as -2.4%. The Dose in experiment [3] worked out at 50 mg/kg; in experiment [4] it was 100 mg/kg. Moreover, the T/C in experiment [6] came to 191%.
`Cc1ccc(S(=O)(=O)N(C)NS(=O)(=O)c2ccc([N+](=O)[O-])cc2)cc1`: the Weight change in experiment [2] is 1.4%. This compound also had a Dose in experiment [4] of 100 mg/kg.
On to `CN(NS(C)(=O)=O)S(=O)(=O)c1ccc(Cl)cc1`, for which the values for the Weight change in experiment [1] and in experiment [2] were 5.3% and -1.4%, respectively. The Dose in experiment [3] and in experiment [4] was 20 mg/kg in each case.
Regarding `CN(NS(=O)(=O)c1ccc2ccccc2c1)S(=O)(=O)c1ccccc1`, in experiment [2], the Weight change is on record as 2.5%. This compound showed a Dose in experiment [4] of 50 mg/kg.
With `CN(NS(=O)(=O)c1ccccc1)S(=O)(=O)Cc1ccccc1`, the figures for the Weight change in experiment [1] and in experiment [2] were -3.1% and -1.5%, respectively. For the same compound, the Dose in experiment [3] and in experiment [4] was 50 mg/kg throughout.
For `CN(NS(=O)(=O)c1ccc(Cl)cc1)S(=O)(=O)c1ccc(Cl)cc1`, the Weight change in experiment [1] is 1.3%; in experiment [2], 4.8%. The Dose in experiment [3] is 150 mg/kg; in experiment [4], 50 mg/kg. In experiment [6], this compound displayed a T/C of 163%.
For `Cc1ccc(S(=O)(=O)NN(C)S(=O)(=O)c2ccc3ccccc3c2)cc1`, in experiment [1], the Weight change is on record as 8.6%. The same compound came in with a T/C in experiment [5] of 120%. In experiment [3], this compound gave a Dose of 75 mg/kg.
Take `CN(NS(=O)(=O)c1ccccc1)S(=O)(=O)c1ccccc1`: the Weight change in experiment [1] is given as -4.8%; in experiment [2] it was -2.3%. The Dose in experiment [3] was found to be 50 mg/kg; in experiment [4] it was 100 mg/kg. This compound returned a T/C in experiment [6] of 175%.
As for `Cc1ccc(S(=O)(=O)N(C)NS(=O)(=O)c2ccc(Cl)cc2)cc1`, the Weight change in experiment [1] was 3.7%; in experiment [2], 2.9%. In addition, the Dose in experiment [3] and in experiment [4] was 50 mg/kg throughout.
Turning to `COc1ccc(S(=O)(=O)N(C)NS(=O)(=O)c2ccc3ccccc3c2)cc1`, the Weight change in experiment [2] is reported as -0.1%. The Dose in experiment [4] is 100 mg/kg.
Regarding `Cc1ccc(S(=O)(=O)NN(C)S(=O)(=O)c2ccccc2)cc1`, the Weight change in experiment [1] is given as 10.7%; in experiment [2], 0.8%. For the same compound, the Dose in experiment [3] and in experiment [4] was 50 mg/kg throughout.
`CN(NS(=O)(=O)Cc1ccccc1)S(=O)(=O)c1ccccc1`: the Weight change in experiment [2] was 2.2%. This compound displayed a Dose in experiment [4] of 100 mg/kg. The compound also registered a T/C in experiment [6] of 186%.
On to `CN(NS(=O)(=O)Cc1ccccc1)S(=O)(=O)Cc1ccccc1`, for which the Weight change in experiment [2] is given as -17.1%. This compound also yielded a Dose in experiment [4] of 150 mg/kg.
With `CN(NS(C)(=O)=O)S(=O)(=O)Cc1ccccc1`, the Weight change in experiment [1] was 6.7%; in experiment [2] it was 1.9%. Also, in experiment [5], the T/C came to 165%. Also, the Dose in experiment [3] was determined as 20 mg/kg; in experiment [4], 30 mg/kg.
Take `CCS(=O)(=O)NN(C)S(=O)(=O)c1ccc(Cl)cc1`: the Weight change in experiment [2] is on record as -0.1%. Further, in experiment [4], the Dose was found to be 10 mg/kg.
For `CN(NS(=O)(=O)c1ccccc1)S(=O)(=O)c1ccc(Cl)cc1`, the Weight change in experiment [1] is 6.8%; in experiment [2], 2.3%. The compound also came in with a T/C in experiment [5] of 115%. Also, the Dose in experiment [3] and in experiment [4] was 50 mg/kg in each case.
In the case of `COc1ccc(S(=O)(=O)N(C)NS(C)(=O)=O)cc1`, the results for the Weight change in experiment [1] and in experiment [2] were -6.4% and -7.5%, respectively. Besides, the Dose in experiment [3] and in experiment [4] was 20 mg/kg each time.
For the compound `Cc1ccc(S(=O)(=O)NN(C)S(=O)(=O)c2ccc(Cl)cc2)cc1`, the Weight change in experiment [1] is 5.5%; in experiment [2] it was -0.4%. Also, the Dose in experiment [3] is 100 mg/kg; in experiment [4] it was 50 mg/kg.
Consider `COc1ccc(S(=O)(=O)N(C)NS(=O)(=O)c2ccccc2)cc1`, for which the Weight change was -3.9% in experiment [1] and 4.7% in experiment [2]. The compound also came in with a T/C in experiment [5] of 142%. Further, the Dose in experiment [3] and in experiment [4] was 100 mg/kg each time.
With `COc1ccc(S(=O)(=O)NN(C)S(=O)(=O)c2ccccc2)cc1`, the Weight change is 4.5% in experiment [1] and -5.9% in experiment [2]. Also, the Dose in experiment [3] and in experiment [4] was 50 mg/kg in each case.
In the case of `CN(NS(C)(=O)=O)S(=O)(=O)c1ccc(I)cc1`, in experiment [2], the Weight change was 4%. In experiment [4], this compound showed a Dose of 40 mg/kg.
Taken in the same sequence, the figures for `COc1ccc(S(=O)(=O)NN(C)S(=O)(=O)Cc2ccccc2)cc1` were 0.2% and 150 mg/kg.
On to `CN(NS(=O)(=O)c1ccc(Cl)cc1)S(=O)(=O)c1ccccc1`, for which the Weight change was 14.6% in experiment [1] and -2.9% in experiment [2]. Moreover, the Dose in experiment [3] was found to be 50 mg/kg; in experiment [4], 100 mg/kg.
Regarding `CN(NS(=O)(=O)c1ccc2ccccc2c1)S(=O)(=O)c1ccc(Cl)cc1`, the Weight change in experiment [1] is 9%; in experiment [2] it was -4%. Moreover, the Dose in experiment [3] amounted to 100 mg/kg; in experiment [4], 50 mg/kg.
On to `CN(NS(=O)(=O)c1ccc(Br)cc1)S(=O)(=O)c1ccccc1`, for which the Weight change in experiment [2] is -1.6%. The same compound displayed a Dose in experiment [4] of 50 mg/kg.
Turning to `CCS(=O)(=O)NN(C)S(=O)(=O)c1ccc(C)cc1`, the values for the Weight change in experiment [1] and in experiment [2] were -2.6% and -1.1%, respectively. In experiment [5], this compound registered a T/C of 162%. Moreover, the Dose in experiment [3] was found to be 30 mg/kg; in experiment [4], 50 mg/kg.
Consider `CN(NS(=O)(=O)c1ccc(Cl)cc1)S(=O)(=O)Cc1ccccc1`, for which the results for the Weight change in experiment [1] and in experiment [2] were 10.2% and 1.4%, respectively. Also, the Dose in experiment [3] and in experiment [4] was 50 mg/kg throughout.
Consider `CCS(=O)(=O)NN(C)S(=O)(=O)c1ccc(I)cc1`, for which, in experiment [2], the Weight change is recorded as 5.2%. The Dose in experiment [4] was found to be 30 mg/kg. The compound also had a T/C in experiment [6] of 177%.
As to `Cc1ccc(S(=O)(=O)NN(C)S(=O)(=O)c2ccc(C)cc2)cc1`, the Weight change in experiment [1] is 3.7%; in experiment [2] it was -2.7%. For the same compound, the values for the Dose in experiment [3] and in experiment [4] were 50 mg/kg and 150 mg/kg, respectively.
Take `CN(NS(=O)(=O)c1ccc2ccccc2c1)S(=O)(=O)Cc1ccccc1`: in experiment [1], the Weight change is recorded as 10.3%. For the same compound, the Dose in experiment [3] and in experiment [4] was 50 mg/kg in each case. The compound also showed a T/C in experiment [6] of 179%.
With `COc1ccc(S(=O)(=O)NN(C)S(=O)(=O)c2ccc(C)cc2)cc1`, the Weight change in experiment [1] was 7.8%; in experiment [2], 9.1%. The Dose in experiment [3] and in experiment [4] was 100 mg/kg each time. Besides, the T/C in experiment [6] was determined as 200%.
